Results: EPA's CvTdb concentration-time database

Tests used:
Rat [1] = test: concentration in liver after dosing; settings: 1 h; dosed: Perfluorodecanoic acid; 10 mg/kg; oral; Male; Harlan Sprague Dawley
Rat [2] = test: concentration in kidney after dosing; settings: 864 h; dosed: Perfluorodecanoic acid; 10 mg/kg; oral; Female; Harlan Sprague Dawley
Rat [3] = test: concentration in plasma after dosing; settings: 6 h; dosed: Di-n-butyl phthalate; 50 mg/kg; oral; Male; Sprague-Dawley
Rat [4] = test: concentration in plasma after dosing; settings: 5 min; dosed: Di-n-butyl phthalate; 100 mg/kg; oral; Male; Sprague-Dawley
Rat [5] = test: concentration in plasma after dosing; settings: dosed: dichloroacetic acid, 100 mg/kg, oral, Male, F344
Rat [6] = test: concentration in plasma after dosing; settings: 5 min; dosed: dichloroacetic acid; 10 mg/kg; oral; Male; Harlan Sprague Dawley
Rat [7] = test: concentration in plasma after dosing; settings: dosed: dichloroacetic acid, 40 mg/kg, oral, Female, Harlan Sprague Dawley
Rat [8] = test: concentration in plasma after dosing; settings: dosed: dichloroacetic acid, 10 mg/kg, oral, Male, Harlan Sprague Dawley
human = test: concentration in plasma after dosing; negative times count back from the end of exposure; settings: dosed: trichloroethylene, 100 ppm, inhalation, duration: 4 hr, person
Procedure, shortened: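 Concentration-versus-time or amount-versus-time points were compiled from published in vivo toxicokinetic studies and from two structured collections. The studies were found by PubMed searching, classifier screening and manual review. Points were mostly digitised from plot screenshots with WebPlotDigitizer, otherwise copied from tables, and kept in the reported units. Dose, route, subject details and medium were curated by hand from each paper, and sampling and analytical methods follow each source and were often unreported.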

Rat [9] = test: concentration in plasma after dosing; settings: dosed: Wyeth-14643, 2.0 mg/kg, oral, Male, Sprague-Dawley
Rat [10] = test: concentration in plasma after dosing; settings: 5 min; dosed: Wyeth-14643; 2.0 mg/kg; iv; Male; Sprague-Dawley
Rat [11] = test: concentration in plasma after dosing; settings: 1 h; dosed: Wyeth-14643; 2.0 mg/kg; iv; Male; Sprague-Dawley
Rat [12] = test: concentration in plasma after dosing; settings: 0.25 h; dosed: Wyeth-14643; 5.0 mg/kg; oral; Male; Sprague-Dawley
Rat [13] = test: concentration in heart after dosing; settings: 40 min; dosed: Bis 2-Chloroethoxy Methane; 20 mg/kg; iv; Female; F344
Rat [14] = test: concentration in heart after dosing; settings: 2 h; dosed: Bis 2-Chloroethoxy Methane; 20 mg/kg; iv; Male; F344
Rat [15] = test: concentration in liver after dosing; settings: 20 min; dosed: Bis 2-Chloroethoxy Methane; 20 mg/kg; iv; Female; F344
Rat [16] = test: concentration in heart after dosing; settings: 5 h; dosed: Bis 2-Chloroethoxy Methane; 20 mg/kg; iv; Female; F344
Rat [17] = test: concentration in liver after dosing; settings: 40 min; dosed: Bis 2-Chloroethoxy Methane; 20 mg/kg; iv; Male; F344
Rat [18] = test: concentration in plasma after dosing; settings: 2 h; dosed: Bis 2-Chloroethoxy Methane; 20 mg/kg; iv; Female; F344
Rat [19] = test: concentration in brain after dosing; settings: 3 h; dosed: Fluorotelomer alcohol 8+2; 24 mg/kg; oral; Male; Harlan Sprague Dawley
Rat [20] = test: concentration in liver after dosing; settings: 3 h; dosed: Fluorotelomer alcohol 8+2; 24 mg/kg; oral; Male; Harlan Sprague Dawley
Rat [21] = test: concentration in plasma after dosing; settings: dosed: Fluorotelomer alcohol 8+2, 40 mg/kg, iv, Female, Harlan Sprague-Dawley
Rat [22] = test: concentration in plasma after dosing; settings: dosed: Fluorotelomer alcohol 8+2, 12 mg/kg, iv, Male, F344
Rat [23] = test: concentration in plasma after dosing; settings: dosed: Fluorotelomer alcohol 8+2, 12 mg/kg, oral, Male, Harlan Sprague Dawley
Rat [24] = test: concentration in liver after dosing; settings: 20 min; dosed: Thiodiglycolic Acid; 20 mg/kg; iv; Female; Harlan Sprague Dawley
Rat [25] = test: concentration in heart after dosing; settings: 20 min; dosed: Thiodiglycolic Acid; 20 mg/kg; iv; Female; F344
Rat [26] = test: concentration in thymus after dosing; settings: 4 h; dosed: Thiodiglycolic Acid; 20 mg/kg; iv; Female; Harlan Sprague Dawley
Rat [27] = test: concentration in thymus after dosing; settings: 40 min; dosed: Thiodiglycolic Acid; 20 mg/kg; iv; Female; Harlan Sprague Dawley
Rat [28] = test: concentration in plasma after dosing; settings: 6 h; dosed: Primidone; 30 mg/kg; oral; Male; F344
Rat [29] = test: concentration in plasma after dosing; settings: 12 h; dosed: Primidone; 130 mg/kg; oral; Female; F344
Rat [30] = test: concentration in plasma after dosing; settings: 1.5 h; dosed: Primidone; 30 mg/kg; oral; Male; F344
Rat [31] = test: concentration in plasma after dosing; settings: 22 h; dosed: Primidone; 30 mg/kg; oral; Female; F344

O=C(O)C(F)(F)C(F)(F)C(F)(F)C(F)(F)C(F)(F)C(F)(F)C(F)(F)C(F)(F)C(F)(F)F [Perfluorodecanoic acid]
Settings | concentration in kidney [ng/g] | concentration in liver [ng/g]
Rat [1] | – | 50300
Rat [2] | 18600 | –

CCCCOC(=O)c1ccccc1C(=O)O [Mono-n-butyl phthalate]
Settings | concentration in plasma [µg/mL]
Rat [3] | 2.06
Rat [4] | 1.43

O=C(O)C(Cl)Cl [dichloroacetic acid]
Settings | concentration in plasma
Rat [5], 2 h | 41.3 µg/mL
Rat [5], 5 min | 7.12 µg/mL
Rat [7], 1.25 h | 5.69 µg/mL
Rat [7], 5 min | 4.33 µg/mL
Rat [8], 10 min | 0.438 µg/mL
Rat [8], 50 min | 0.158 µg/mL
human, 0 h | 6 ng/mL
human, 0.25 h | 9 ng/mL
human, 0.5 h | 13 ng/mL
human, 1 h | 12 ng/mL
human, 2 h | 11 ng/mL
human, 4 h | 5 ng/mL
human, 8 h | 5 ng/mL
human, 12 h | 4 ng/mL
human, 14 h | 4 ng/mL
human, 18 h | 5 ng/mL
human, 41 h | 6 ng/mL
human, 65 h | 4 ng/mL

Settings | concentration in plasma [µg/mL]
Rat [6] | 0.43

human, during exposure
Settings | concentration in plasma [ng/mL]
-3.48 h | 80
-3 h | 8
-2 h | 7
-1 h | 7

Cc1cccc(Nc2cc(Cl)nc(SCC(=O)O)n2)c1C
Rat [9]
Settings | concentration in plasma [µg/mL]
2 h | 0.656
7 h | 0.12

Settings | concentration in plasma [µg/mL]
Rat [10] | 7.29
Rat [11] | 2.38
Rat [12] | 10.6

ClCCOCOCCCl [Bis 2-Chloroethoxy Methane]
Settings | concentration in heart [ng/g] | concentration in liver [ng/g] | concentration in plasma [ng/mL]
Rat [13] | 5350 | – | –
Rat [14] | 119 | – | –
Rat [15] | – | 1090 | –
Rat [16] | 33 | – | –
Rat [17] | – | 4070 | –
Rat [18] | – | – | 150

OCCC(F)(F)C(F)(F)C(F)(F)C(F)(F)C(F)(F)C(F)(F)C(F)(F)C(F)(F)F [Fluorotelomer alcohol 8+2]
Settings | concentration in brain [ng/g] | concentration in liver [ng/g]
Rat [19] | 1780 | –
Rat [20] | – | 3080

Settings | concentration in plasma [ng/mL]
Rat [21], 1 h | 3650
Rat [21], 24 h | 26.8
Rat [22], 0.25 h | 1710
Rat [22], 24 h | 3.59
Rat [23], 0.5 h | 274
Rat [23], 9 h | 10.3

O=C(O)CSCC(=O)O [Thiodiglycolic Acid]
Settings | concentration in heart [ng/g] | concentration in liver [ng/g] | concentration in thymus [ng/g]
Rat [24] | – | 91400 | –
Rat [25] | 3820 | – | –
Rat [26] | – | – | 657
Rat [27] | – | – | 3380

CCC1(c2ccccc2)C(=O)NC(=O)NC1=O [Phenobarbital]
Settings | concentration in plasma [µg/mL]
Rat [28] | 3.11
Rat [29] | 8.21
Rat [30] | 1.94
Rat [31] | 0.72
